# Test results: ChEMBL document CHEMBL4513216, “Probing the Open Global Health Chemical Diversity Library for Multistage-Active Starting Points for Next-Generation Antimalarials” (ACS Infect Dis, 2020)
# Experiment: Toxicity liver stage against HepG2, at 10uM
# Format: cell-based
# Parameters: test concentration 10 uM, cell line HepG2-A16-CD81EGFP
# Conditions: human, HepG2-A16-CD81EGFP cells; read-out: INHIBITION
# Summary of the method: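 Uninfected HepG2-A16-CD81EGFP cells, 3 × 10^3 per well, 1536-well, plated on prespotted compound at 10 μM final, parasite-free screening media added to match infected plates; puromycin 10 μM positive, DMSO 0.5% negative; run in parallel with 48 h PbLuc assay at 37 °C, 5% CO2; viability by CellTiter-Glo luminescence, normalized to controls.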
row,Structure (SMILES),cytotoxicity at 10 µM [%]
1,Cc1ccc(OCCC(=O)N2CCOCC2c2ncon2)cc1C (configuration not stated),-11.9
2,CC/N=c1\nc(NCC)nc2n1C(O)(Nc1ccc(C)cc1C)CS2 (configuration not stated),-1.95
3,CCCC(C)C(=O)Nc1ccc(OC)nc1N1CCN(C(C)=O)CC1 (configuration not stated),-5.46
4,NC(=O)c1c(NC(=O)C2CCCO2)sc2c1CCc1ccccc1-2 (configuration not stated),0.794
5,CCOc1ccnc(N2CCCN(c3nc(CC)ns3)CC2)n1,1.19
6,OCCN1CCN(CC2(O)CCCCC2)CC1,3.66
7,COCc1cccc(C(=O)N(C)Cc2ncc(C)c(OC)c2C)c1,-13.1
8,CC(C)NC(=O)C1CN(C(N)=O)Cc2ccnn2C1 (configuration not stated),-8.68
9,CCCNC(=O)N1CCc2ccc(S(=O)(=O)N3CCCC3)cc2C1,-12.3
10,COc1ccc2oc(C(C)NC(=O)NC3CCN(C)CC3)c(C)c2c1 (configuration not stated),2.62
11,Cc1ccoc1C(=O)N1CC[C@@H]2O[C@@H](C)C[C@H]2C1,2.26
12,CN(C)C(=O)CS(=O)(=O)Cc1cc(Cl)c2c(c1)OCCCO2,-5.08
13,COc1cc(C)nc(N2CCN(C(=O)CNC(C)(C)C)CC2)n1,-7.67
14,O=C(NC[C@H]1CCCN1)c1cc(COc2cccc(C(F)(F)F)c2)[nH]n1,-7.59
15,CCC1(C)Cc2ccccc2-c2nc(NCCO)nc(O)c21 (configuration not stated),4.1
16,COC(=O)[C@@H]1Cc2[nH]cnc2CN1Cc1cc2ccccc2o1,0.994
17,Cc1ccc(CN2CCCC23CCN(S(=O)(=O)c2ccccc2)C3)o1 (configuration not stated),0.642
18,O=C(CSC1CCc2ccccc2NC1=O)NCCc1ccco1 (configuration not stated),-13
19,OC(CNCCn1cccn1)c1ccc(C(F)(F)F)cc1 (configuration not stated),-5.4
20,CCS(=O)(=O)N1CCc2ccc(NC(=O)Nc3cccc(SC)c3)cc21,37.7
21,COc1ccc2nnc(C(=O)NCC3CCCC3)nc2c1,-3.35
22,O=C(C1CC(=O)N(c2n[nH]c3cc(Br)ccc23)C1)N1CCCC1 (configuration not stated),-11.2
23,CC(NCc1c(C(C)C)nn(C)c1N(C)C)C(=O)NC1CCCC1 (configuration not stated),0.966

row,Structure (SMILES),cytotoxicity at 10 µM [%]
1,Cc1cc(C2CCCN2C(=O)c2cc3c(s2)CCC3)no1 (configuration not stated),-11
2,Cn1cnnc1C1CCCN(C(=O)c2ccccn2)C1 (configuration not stated),-8.31
3,COCCNc1cc(C(=O)N2CCOCC2)nc(C)n1,0.598
4,O=S1(=O)NCC2(CCCN(Cc3ccccn3)C2)Oc2ncccc21 (configuration not stated),2.22
5,CSc1nccc(NCc2cc3n(n2)CCCN(S(C)(=O)=O)C3)n1,3.25
6,Fc1cccnc1O[C@@H]1CN(Cc2ccccn2)[C@@H]2CCCO[C@@H]21,1.71
7,CN(C)c1nc2c(c(NCc3nnc4n3CCCCC4)n1)CCNC2,-1.37
8,CCn1ncc2c1CCCC2NCc1cc(C)ccc1OC (configuration not stated),1.8
9,CCN1CCCC(NC(=O)c2ccc(C)[nH]c2=O)C1 (configuration not stated),9.95
10,CN(Cc1ccncc1)Cc1nccn1Cc1ccccc1,12.5
11,Cc1csc(CNc2cnn(CC(F)(F)F)c2)n1,5.19
12,CC(c1ccncc1)N(CCN(C)C)C(=O)Nc1ccc(Cl)cc1 (configuration not stated),8.88
13,O=C(Cc1ccc(-n2cccn2)cc1)N1CCN2CCCCC2C1 (configuration not stated),4.31
14,O=C(O)c1cnc(OCC2CC2)c(Br)c1,9.38
15,CCCC(=O)Nc1ccc(CC(=O)N(C)CCc2cn[nH]c2)cc1,4.84
16,CN1CCCC1c1ccnc(-c2ccccn2)n1 (configuration not stated),-5.26
17,O=S(=O)(CCN1CCc2c(ncn2C2CC2)C1)c1ccccc1,-14.5
18,CNc1nc(C2CCCN2)nc2c1CCN(S(=O)(=O)C1CCCCC1)C2 (configuration not stated),9.17
19,CCOC(C)c1nc(CN2CCC(CNC(C)=O)CC2)cs1 (configuration not stated),-15
20,Cn1ccnc1CCC1CCCCN1Cc1nccn1C (configuration not stated),8.13
21,COCCN(Cc1cc(O)nc2ccccc12)C(=O)NC(C)C,7.66
22,COc1ccc2[nH]cc(C(=O)N3C[C@@H](O)[C@H](N4CCOCC4)C3)c2c1,-9.06
23,CCN1CCC(N2CCC(C(=O)N(C)C)CC2)CC1,0.486

row,Structure (SMILES),cytotoxicity at 10 µM [%]
1,Cc1ccccc1CCNC(=O)C1CC(=O)N(CC(F)(F)F)C1 (configuration not stated),-6.17
2,CCNC(=O)CN(CC)S(=O)(=O)c1c(Br)cc2[nH]c(=O)oc2c1Cl,9.69
3,Cc1cnc(N2C[C@@H]3[C@@H](C(=O)NC(C)C)CCS(=O)(=O)[C@@H]3C2)nc1,-130
4,Cc1nn(-c2ccccc2)nc1C(=O)N1CCCC(n2cccn2)C1 (configuration not stated),-9.53
5,Cc1cc(C(=O)N(CC2CCCO2)c2ccncc2)c(C)o1 (configuration not stated),-8.97
6,CCc1noc(CN(C)C(=O)C(C)(C)Oc2cccc(Cl)c2)n1,-3.63
7,COCCCNS(=O)(=O)c1ccc2c(c1)NC(=O)C(C)O2 (configuration not stated),1.52
8,O=C1CC(NCc2ccncc2)CN1CCc1cccc(Cl)c1 (configuration not stated),-127
9,Cc1cc2ccccc2n1CCC(=O)NCCN(C)S(C)(=O)=O,5.56
10,CN(Cc1ccccc1)C1(C(=O)O)Cc2ccccc2C1,1.04
11,COCCN1CCCC1(C)c1nc(C)cc(N)n1 (configuration not stated),-3.73
12,CC(=O)c1ccc(CN2CCCC23CCN(c2ccccn2)CC3)cc1,1.5
13,CC(=O)c1cccc(NC(=O)CCn2nc(-c3cccs3)oc2=O)c1,-4.47
14,CC1CCc2n[nH]c(C(=O)N3CCc4c(nc(N(C)C)[nH]c4=O)C3)c2C1 (configuration not stated),21.4
15,CCCn1c(N2CCCCC2)nc2c(C)nn(C)c2c1=O,11.8
16,O=C(C[S+]([O-])Cc1c(Cl)cccc1Cl)N1CCc2sccc2C1 (configuration not stated),-7.23
17,CC(=O)N1CC(=O)N(c2ccccc2)CC12CCN(Cc1cccs1)C2 (configuration not stated),-11.1
18,O=C(c1csc(-c2cccs2)n1)N1CCN2CCCCC2C1 (configuration not stated),-3.04
19,CNc1cc2c(nn1)CCN(C(=O)c1coc(Br)c1)C2,-13.6
20,c1ccc(-c2nnc(CN3CCCC3Cn3cncn3)o2)cc1 (configuration not stated),-7.42
21,CC1CCN(c2ccc(C(=O)N3CCCC3c3nncn3C)cn2)CC1 (configuration not stated),-1.88
22,Cc1cc(C)c(CNC(=O)N(C)CC2CCCCO2)c(=O)[nH]1 (configuration not stated),-8.93
23,CCCn1ncc(-c2nc3c(cnn3CC)[nH]2)c1C,4.05

row,Structure (SMILES),cytotoxicity at 10 µM [%]
1,O=C(CSCC1CC1)N1CCCC(c2nccn2Cc2ccccn2)C1 (configuration not stated),1.34
2,CC(C)Nc1ccc2nc(C3CCNCC3)nn2c1,-6.75
3,Cc1nc[nH]c1CN(C)CC1CCCN(CCc2ccc(Cl)cc2)C1 (configuration not stated),-15.5
4,COCCC(=O)N1Cc2ccccc2OC2(CCOCC2)C1,-2.53
5,Cn1cnc(S(=O)(=O)N2CCCc3cccc(F)c32)c1Cl,-4.63
6,c1ccc(-c2nc(CCNC3CCOC4(CCOCC4)C3)no2)cc1 (configuration not stated),4.47
7,c1cnn(CC2CCCCN2c2ncnc3ccsc23)c1 (configuration not stated),-13.9
8,CC(C)(C)n1ncc2c1NC(=O)CSC2c1ccsc1 (configuration not stated),-2.34
9,O=C(c1ccn(-c2cccc(F)c2)n1)N1CCCC(n2cccn2)C1 (configuration not stated),-5.25
10,Cc1nn(CC(=O)Nc2ccc(F)cc2)c(N)c1C#N,13.3
11,Cc1ccccc1CCC(=O)N1CCc2ncnc(NCCO)c2CC1,-21
12,CCC[C@H]1CN(C(=O)CCn2ccccc2=O)C[C@@H]1NS(C)(=O)=O,5.35
13,CCc1nc(C2CCCN2CC(=O)Nc2cc(C)no2)no1 (configuration not stated),-1.68
14,CN(Cc1ccccc1F)C(=O)c1ccoc1,11.3
15,Cc1noc(C)c1C(=O)N1CCCC(c2nccn2Cc2cscn2)C1 (configuration not stated),2.11
16,COc1c(C2CCCN2C(=O)c2ccc3cc[nH]c3c2)c(C)nn1C (configuration not stated),-2.74
17,CC1c2ncc(Cn3cccn3)n2CCN1Cc1ccccn1 (configuration not stated),-106
18,CN1CC(=O)N(c2cccc(F)c2)CC12CCN(CC1CC1)C2 (configuration not stated),2.26
19,COc1ccccc1CC(=O)N1C[C@@H]2CC[C@H]1CN(Cc1cscn1)C2,-1.87
20,COc1ccc(CCNC2CCCN(Cc3noc(C)n3)C2)cc1 (configuration not stated),-5.98
21,CCc1nnc(CNC2CCc3nc(C(C)C)nn3C2)o1 (configuration not stated),-20.6
22,Cc1nc(NC2CC(C)(C)NC(C)(C)C2)c2c(n1)c(C)nn2C,-11.5
23,Cn1c(C(F)(F)F)nn(CCNC(=O)c2cnc3ccccc3n2)c1=O,-20

row,Structure (SMILES),cytotoxicity at 10 µM [%]
1,Oc1nnc(-c2ccccc2)c2sc(N3CCCCC3)nc12,-1.81
2,CCC(C(=O)NC1CCN(S(C)(=O)=O)CC1)n1cccn1 (configuration not stated),-2.42
3,CN(C)C(C(=O)NC1(CO)CCCC1)c1ccc(F)cc1 (configuration not stated),-48.2
4,c1csc(CN2CCc3onc(Cn4cccc4)c3C2)c1,6.59
5,CN(C)c1nccc(CNC(=O)NCc2ccco2)n1,-2.48
6,COc1cc(CNCCc2nc(C)cs2)cc2c1OCCO2,-2.4
7,COCC1CCN(c2ccnc3ccsc23)C1 (configuration not stated),6.24
8,N#Cc1ccccc1OCCN1CCN(C(=O)C2CCCC2)CC1,-52.1
9,CCC(CC)NC(=O)c1ccc2nnc(C3CCN(S(C)(=O)=O)C3)n2c1 (configuration not stated),3.25
10,OC1(CN2CCCC2)CCCN(Cc2cnc(-c3ccco3)nc2)C1 (configuration not stated),-6.84
11,COc1c(CNCCNC(=O)c2ccc(C)cc2)c(C(C)C)nn1C,-0.945
12,COC(=O)C(C)(C)S(=O)(=O)c1ccc(Br)cc1,5.25
13,Cn1ncnc1NCc1ccc(Br)cc1,-11.9
14,COCC(=O)N1CCN(S(=O)(=O)c2ccccc2)[C@@H](C(=O)OC)C1,1.03
15,CS(=O)(=O)N1CCCC12CCCN(c1nccs1)C2 (configuration not stated),4.92
16,COCCN1C[C@@H]2CC[C@H]1CN(Cc1nc3ccccc3n1C)C2,-11.2
17,O=C(NCCNC(=O)c1scnc1Cl)c1ccccc1Cl,-0.524
18,CN(C)C(=O)N1CCOCC2(CCN(c3ccccn3)C2)C1 (configuration not stated),1.6
19,CC(C)(C)OC(=O)NC(C)(C)c1noc(CSc2ccccn2)n1,9.18
20,c1csc(CN2CCc3nnc(COc4cncnc4)n3CC2)c1,2.49
